The RNAGym collection of RNA variant scans (doi:10.1126/science.aae0568)
Variants at the floor of the assay were thinned out.

B1: tRNA (parent)
chain: GUUCCGUUGGCGUAAUGGUAACGCGUCUCCCUCCUAAGGAGAAGACUGCGGGUUCGAGUCCCGUACGGAACG

Variants of: B1
Assay: yeast fitness relative to wild type (ratio to wild type); higher = fitter; tRNA-Arg(CCU), competitive growth, 37 C, YPD
In short: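 Changes in genotype frequencies gave Darwinian fitness relative to wild type. Frequencies were read by 100-nucleotide paired-end sequencing of gene amplicons before and after pooled Saccharomyces cerevisiae strains, carrying tRNA-Arg(CCU) gene variants at the native locus, were competed in YPD at 37°C for 24 hours in six replicates. A genotype was kept only with ≥ 100 starting reads, and estimates < 0.5 were set to 0.5.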

| Variant | yeast fitness |
| --- | --- |
| GUUCCGUUGGCGUAAUGAUAACGCGUCUCCCUCCUAUGGAGAAGACAGCGGGUUCGAGUCCUGUACGGAACG | ≤ 0.5 |
| GUUCCGUUAGCGUAAUGGUAAGGCGUCUCCCUCCUAAGGAGAAGGCUGCGGGUUCGAGUCCCGUACGGAACG | 0.588 |
| GUUCCGUUGGCGUAAUGGUAAUGCGUCGCCCACCUAAGGAGAAGACUGCGGGUUCGAGUCCCGUACGGAACG | ≤ 0.5 |
| GUUCCGUUGGCGUAAUGGUAACGCGUCUCCCUUCUAAGGAGAAGACUACGGGUUCGAGUCCCGUACGGCACG | 0.705 |
| GUCCCGUUGGCGUAAUGGUGACGUGUCUCCCUCCUAAGGAGAAGACUGCGGAUUCGUGUCCAGUACGGAACG | ≤ 0.5 |
| GUUCCGUUGGCGUAAUGGUAACGCGUCUCCCUCCCAAGGAGAAGACUGCGGGUUAGAGUCCCGUACGGAACG | ≤ 0.5 |
| GUUCGGUUGGCGUAAUGGUAAUGCGACUCCCUCCUAAGGAGAAGACUGCGGGUUCGAGUCCCGUUCGGAACG | ≤ 0.5 |
| GUUCCGUUGGCGUAUUGGUAAGGCGUCUCCCUCCUAGGGAGAAGACUGCGGGUUGGAGUGCCGUACGGAACG | ≤ 0.5 |
| GUUCCGUUGGCGUAAUGGUAACGCGUCUCCCUCCUAAGGAGAAGACUGCGAGUUCGAGUCCCGUACGGCACG | 0.979 |
| GUUCCGUUGGCGUAAUGGUACCGCGUCUCCCUCCUUGGGAGCAGACUGCGGGUUCGAGUCCCGAACGGAACG | ≤ 0.5 |
| GUUCCGUUGGCGUCAUGGUAACGCGUCUCCCUCCUAAGGAGAAGACUGCGGGUUCGAGUCCCGUCCGGAACG | 0.635 |
| GUUCGGUUGGCGUAUUGGUAACGCGUCUGCCUCCUAAGGAGAAGACUGCGGGUUCGAGUCCCGUACGGAACG | ≤ 0.5 |
| GUUCCAUUGGCGUAAUGGUAACGCGUCUGCCCCCUAAGGAGAAGACUGCGGGUUCGAGUCCCGUACGGAACG | 0.548 |
| GUUCCGUUGGGGUAAUGGUAGCGCGUCUCCCUCCUAAGGAGAAGACUGCGGGUUCGGGUCCCGUACGGAACG | ≤ 0.5 |
| GUUCCGUUGGCGUGAUGGUAACGCGUCUCCCUUCUAAGGAGAAGACUGCGGGUUCGAGUCCCAUACGGAACG | 0.614 |
| GUUCCGUUGGCGUAAUGAUAACGCGUUUCCCUCCUAAGGAGAAGAAUGCGGGUUCGAGUCCCGUACGGAACG | 0.528 |
| GUUCCGUUGGCGUAAUGGUAACGCGUCUCCCUCCUAAGCAGAAGACUGCGGGUUCGAGUCCUGUACGGAACG | 0.776 |
| GUUCCGUUGGCGUAAUGGUAACGCGUCUCCCUCCUAAGGAGAAGACCGCGGGUUCGAGUGCCGUACGGAACG | 0.651 |
| GUUCCGUUGGCGUAAUGGUAACGCGUUUCCCUCCUAAGGCGAAGACUGCGGGUUCGUGUCCCGUACGGAACG | 0.606 |

| Variant | yeast fitness |
| --- | --- |
| GUUCCGUUGGCGUAAUGGUAACGCGUCUUCCUCUUAAGGAGAAGACUGCGGGUUCGCGUCCCGCACGGAACG | 0.549 |
| GUUUCGUUGGCGUAAUGGUAACCCGUCUCCCUCCUCAGGAGAAGACUGCGGGUUCGAGUCCCGUACGGAACG | 0.597 |
| GUUCCGUGGGCGUAAUGGUAACGCGUCUCCCUCCUAUGGAGAAGACUGCGGGUUCGAGUCCCCUACGGAACG | ≤ 0.5 |
| GUUCCGUUCGCGAAAUGGUAACGCAUCUCCCUCCUAAGGCGAAGACUGCGGGUUCGCGUCGCGUACAGAACG | ≤ 0.5 |
| GUCCCGUUGGCGUAAUGGUAACGCGUCUCCUUCCUUAGCAGAAGACUGCGGGUUCGAGUCCCGUACGGAACG | ≤ 0.5 |
| GUUCCGUUGGCGUAAUGGUCACGCGUCUCCCUCAUAGGGAGAAGAAUGCGGGUUCGAGUCCCGUACGGAACG | 0.541 |
| GUUCCGUUGGCGUAAUGGUAACGCGUCUCCCUCCUAAGGAGAAGACUGUGGGUUCGAGUCCCGUGCAGUACG | ≤ 0.5 |
| GUUCCAUUCGGGUAAUGGUAACGCAUCUCCCUCUUAAGGAGAAGACUGCGGGUUCGAGUCCCGUACGAAACG | ≤ 0.5 |
| GUUCCGUUGGCGUAAUGGUAACGCGUCUCCCUCCUAAGGACGAGACUGCGGGUUCGAGUCCCGUACGGAGCG | 0.593 |
| GUUCCGUUGGCGUAAUGGUAACGCGUCUUACUCCUAAGGAGAAGACUGCGGGUUCGAGGCCCGUACGGCACG | ≤ 0.5 |
| GUUCCGUUGGCGUACUGGUAACGCGUCACCCUCGUAAGGAGAUGACUGCGGGUUCGAGUCCCGUACGCAACG | ≤ 0.5 |
| GUUCCGUUGGCGUAAUGGUAACGCGUCUCCCUCCUAAGGCGUCGACUACGGGUUCGAGUCCCGUACGGAACG | 0.55 |
| GUUCCGUUGGCGUAAUCGUAACGCGUCUCCCUCCUAAGGAGAAGACGGCGGGUUCGAGUCCCGUACAGUACG | 0.55 |
| GUUCGGUUGGCGGAAUGGUAACGCGUCUUCCUCCUAAGGGGAAGACUGCGGGUUCGAGUUCCGUGCGGAACG | ≤ 0.5 |
| GUUCCGUUGGCGUAUUGGUCACGCGUCUCCCUCCUAAGGAGACGACUGCGAGUUCCAGUCCCGUACGGAACG | ≤ 0.5 |
| GUUCCGUUGGCGUAAUGGUACCGCGUCUCGCUCCUAAGGAGAAGACUGCGGGUUCGAGUCCCGUACGGCACG | 0.542 |
| GUUCCGUUGGCGUAAUGGUAACGCGUCUCCCUCCAAAGGAGGCGACUGCGGGUUCGAGUCCCGUACGGAACG | 0.581 |
| GUUCCGUUGGCGUAAUGGUAACGCGACUCCCUCCUAAGGAGAAGACUGCGGGUUCGAUUCCCGUACGGAACG | 1.03 |
